Laboratory results published in ChEMBL document CHEMBL1287787, “Design and synthesis of disubstituted thiophene and thiazole based inhibitors of JNK” (Bioorg Med Chem Lett, 2010).
pIC50: −log10 of the molar value. Values belong to the compound of their own block, whether it stands above or below them.

Tests used:
[1] = target: Mitogen-activated protein kinase 9 (Homo sapiens, UniProt P45984); assay: Inhibition of recombinant JNK2 after 60 mins by TR-FRET assay
[2] = test system: MDCK; assay: Efflux ratio of permeability from […] side in MDCK cells expressing p-gp after 120 mins; assay type: ADME, cell-based, Canis lupus familiaris; conditions: dog, 2 h
[3] = test system: MDR1; assay: Permeability from apical to basolateral side of MDCK cells expressing MDR1 after 120 mins; assay type: ADME, cell-based, Canis lupus familiaris; conditions: dog, read-out: permeability
[4] = target: T1, Mitogen-activated protein kinase 1 (Homo sapiens, UniProt P28482); assay: Inhibition of recombinant Erk2 after 60 mins by TR-FRET assay
T1 sequence (P28482 whole entry): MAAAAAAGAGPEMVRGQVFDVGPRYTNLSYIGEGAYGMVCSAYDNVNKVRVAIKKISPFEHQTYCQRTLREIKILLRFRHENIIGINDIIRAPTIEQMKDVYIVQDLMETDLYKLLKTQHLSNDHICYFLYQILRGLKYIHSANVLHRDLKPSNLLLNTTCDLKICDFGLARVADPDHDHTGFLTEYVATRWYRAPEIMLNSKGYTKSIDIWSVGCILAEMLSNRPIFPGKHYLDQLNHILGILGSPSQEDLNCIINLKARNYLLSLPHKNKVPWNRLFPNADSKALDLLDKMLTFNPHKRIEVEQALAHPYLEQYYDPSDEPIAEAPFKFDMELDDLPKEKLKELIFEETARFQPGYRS

[5] = Solubility of compound in Hank's buffered salt solution; assay type: physicochemical
[6] = Metabolic stability in mouse liver microsomes assessed as compound remaining after 30 mins; assay type: ADME, Microsome; conditions: read-out: Stability
In short: (§1)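 Test compound incubated with mouse or human liver microsomes for 30 min. Read-out is the percent of parent compound remaining at the end of the incubation.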

[7] = Metabolic stability in human liver microsomes assessed as compound remaining after 30 mins; assay type: ADME, Microsome; conditions: read-out: Stability; in short: as §1
[8] = target: T2, Mitogen-activated protein kinase 10 (Homo sapiens, UniProt P53779); assay: Inhibition of recombinant JNK3 after 60 mins by TR-FRET assay
T2 sequence (P53779 whole entry): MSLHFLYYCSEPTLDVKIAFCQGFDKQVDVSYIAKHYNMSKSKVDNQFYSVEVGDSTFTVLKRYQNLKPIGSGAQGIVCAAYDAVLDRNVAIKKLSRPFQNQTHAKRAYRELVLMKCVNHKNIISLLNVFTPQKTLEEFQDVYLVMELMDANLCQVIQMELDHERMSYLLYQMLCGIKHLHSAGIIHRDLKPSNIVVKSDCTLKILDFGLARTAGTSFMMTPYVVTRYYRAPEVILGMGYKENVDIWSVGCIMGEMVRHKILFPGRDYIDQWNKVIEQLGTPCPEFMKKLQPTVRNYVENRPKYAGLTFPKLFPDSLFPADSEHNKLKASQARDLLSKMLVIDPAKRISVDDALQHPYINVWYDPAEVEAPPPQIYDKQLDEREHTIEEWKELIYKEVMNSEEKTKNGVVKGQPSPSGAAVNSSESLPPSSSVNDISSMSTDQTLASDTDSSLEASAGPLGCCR

[9] = target: Mitogen-activated protein kinase 14 (Homo sapiens, UniProt Q16539); assay: Inhibition of recombinant p38alpha after 60 mins by TR-FRET assay
Chain of Mitogen-activated protein kinase 14 (Q16539 whole entry): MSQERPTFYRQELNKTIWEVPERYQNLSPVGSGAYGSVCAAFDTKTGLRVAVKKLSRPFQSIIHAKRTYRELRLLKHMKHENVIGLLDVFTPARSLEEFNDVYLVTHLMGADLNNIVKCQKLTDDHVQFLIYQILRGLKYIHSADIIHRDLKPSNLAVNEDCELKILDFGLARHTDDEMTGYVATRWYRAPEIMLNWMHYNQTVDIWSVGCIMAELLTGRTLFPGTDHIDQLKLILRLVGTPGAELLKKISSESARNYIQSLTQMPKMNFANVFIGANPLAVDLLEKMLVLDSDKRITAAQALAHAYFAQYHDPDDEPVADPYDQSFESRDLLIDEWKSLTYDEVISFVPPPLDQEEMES

[10] = target: Mitogen-activated protein kinase 8 (Homo sapiens, UniProt P45983); assay: Inhibition of recombinant JNK1 after 60 mins by TR-FRET assay
Chain of Mitogen-activated protein kinase 8 (P45983 whole entry): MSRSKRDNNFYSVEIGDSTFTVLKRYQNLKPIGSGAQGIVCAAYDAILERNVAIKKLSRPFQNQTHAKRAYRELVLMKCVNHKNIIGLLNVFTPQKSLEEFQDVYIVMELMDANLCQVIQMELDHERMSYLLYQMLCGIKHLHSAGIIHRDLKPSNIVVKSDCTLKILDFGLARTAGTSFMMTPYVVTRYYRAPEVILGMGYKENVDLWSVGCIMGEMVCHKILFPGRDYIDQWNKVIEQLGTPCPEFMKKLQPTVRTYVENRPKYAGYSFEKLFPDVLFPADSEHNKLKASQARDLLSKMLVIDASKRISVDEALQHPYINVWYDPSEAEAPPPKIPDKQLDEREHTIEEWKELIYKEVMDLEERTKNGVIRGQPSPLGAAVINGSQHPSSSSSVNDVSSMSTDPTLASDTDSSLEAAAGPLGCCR

[11] = target: Receptor-interacting serine/threonine-protein kinase 2 (Homo sapiens) (UniProt O43353); assay: Inhibition of RIPK2 at 10 uM
Chain of Receptor-interacting serine/threonine-protein kinase 2 (Homo sapiens) (O43353 whole entry): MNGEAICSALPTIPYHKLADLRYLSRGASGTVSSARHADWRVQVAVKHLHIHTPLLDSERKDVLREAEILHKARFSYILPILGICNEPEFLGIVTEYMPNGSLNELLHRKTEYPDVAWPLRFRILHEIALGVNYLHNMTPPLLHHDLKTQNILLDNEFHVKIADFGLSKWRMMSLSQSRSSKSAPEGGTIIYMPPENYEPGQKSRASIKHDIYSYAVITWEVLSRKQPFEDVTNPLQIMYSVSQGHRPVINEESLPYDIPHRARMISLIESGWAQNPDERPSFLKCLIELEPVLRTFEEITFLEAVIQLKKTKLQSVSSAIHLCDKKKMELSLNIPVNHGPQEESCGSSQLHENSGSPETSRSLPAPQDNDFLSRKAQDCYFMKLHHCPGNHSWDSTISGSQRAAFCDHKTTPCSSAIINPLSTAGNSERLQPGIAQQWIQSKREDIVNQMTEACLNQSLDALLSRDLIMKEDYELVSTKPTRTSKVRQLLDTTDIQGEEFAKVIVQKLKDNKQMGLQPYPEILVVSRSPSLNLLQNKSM

[12] = target: Proto-oncogene tyrosine-protein kinase receptor Ret (Homo sapiens) (UniProt P07949); assay: Inhibition of RET at 10 uM
[13] = target: Receptor-type tyrosine-protein kinase FLT3 (Homo sapiens) (UniProt P36888); assay: Inhibition of FLT3 at 10 uM
[14] = target: Serine/threonine-protein kinase PLK1 (Homo sapiens) (UniProt P53350); assay: Inhibition of PLK1 at 10 uM
[15] = target: Cyclin-dependent kinase 1/cyclin B (Homo sapiens) (UniProt P06493+P14635+Q8WWL7+O95067); assay: Inhibition of CDK1/cyclin B at 10 uM; assay type: protein-complex assay
[16] = target: Tyrosine-protein kinase Lck (Homo sapiens) (UniProt P06239); assay: Inhibition of LCK at 10 uM
[17] = target: Insulin receptor (Homo sapiens) (UniProt P06213); assay: Inhibition of INSR at 10 uM
Chain of Insulin receptor (Homo sapiens) (P06213 28-758 limits assumed): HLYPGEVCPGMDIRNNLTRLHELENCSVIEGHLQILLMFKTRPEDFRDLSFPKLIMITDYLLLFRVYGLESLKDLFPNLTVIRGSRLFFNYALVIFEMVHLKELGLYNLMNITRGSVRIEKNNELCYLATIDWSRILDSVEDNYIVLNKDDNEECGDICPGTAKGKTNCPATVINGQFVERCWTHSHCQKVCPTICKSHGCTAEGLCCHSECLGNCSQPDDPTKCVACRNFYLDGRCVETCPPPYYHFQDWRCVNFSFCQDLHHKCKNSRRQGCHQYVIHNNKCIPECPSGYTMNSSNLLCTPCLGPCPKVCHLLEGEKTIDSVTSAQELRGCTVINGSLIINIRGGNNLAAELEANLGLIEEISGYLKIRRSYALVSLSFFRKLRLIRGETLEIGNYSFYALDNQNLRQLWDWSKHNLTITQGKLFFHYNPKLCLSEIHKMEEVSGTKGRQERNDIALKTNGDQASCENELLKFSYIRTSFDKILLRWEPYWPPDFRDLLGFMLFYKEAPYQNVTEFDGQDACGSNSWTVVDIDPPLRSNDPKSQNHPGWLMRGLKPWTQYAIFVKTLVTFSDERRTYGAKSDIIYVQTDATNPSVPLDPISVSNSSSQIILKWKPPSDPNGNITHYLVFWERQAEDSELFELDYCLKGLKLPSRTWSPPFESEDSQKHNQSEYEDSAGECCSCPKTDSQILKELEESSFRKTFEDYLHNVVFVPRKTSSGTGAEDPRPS
Chain of Insulin receptor (Homo sapiens) (P06213 763-1382 limits assumed): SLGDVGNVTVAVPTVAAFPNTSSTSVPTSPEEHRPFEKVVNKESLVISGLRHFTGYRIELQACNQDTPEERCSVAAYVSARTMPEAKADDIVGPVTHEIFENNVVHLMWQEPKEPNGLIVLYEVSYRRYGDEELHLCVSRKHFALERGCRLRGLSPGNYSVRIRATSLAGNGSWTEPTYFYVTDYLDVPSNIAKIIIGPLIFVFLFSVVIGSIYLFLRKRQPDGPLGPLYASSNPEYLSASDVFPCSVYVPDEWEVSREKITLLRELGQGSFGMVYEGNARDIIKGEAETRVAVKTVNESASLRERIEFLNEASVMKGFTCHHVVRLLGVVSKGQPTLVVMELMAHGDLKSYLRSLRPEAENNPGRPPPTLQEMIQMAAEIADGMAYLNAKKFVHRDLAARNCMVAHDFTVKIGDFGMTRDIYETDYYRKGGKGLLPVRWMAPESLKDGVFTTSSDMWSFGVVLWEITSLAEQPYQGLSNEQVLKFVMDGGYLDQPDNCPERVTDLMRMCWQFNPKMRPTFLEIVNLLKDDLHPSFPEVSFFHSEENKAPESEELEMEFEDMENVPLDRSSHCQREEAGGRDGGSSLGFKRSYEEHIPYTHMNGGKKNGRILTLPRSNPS

[18] = target: Glycogen synthase kinase-3 beta (Homo sapiens) (UniProt P49841); assay: Inhibition of GSK3-beta at 10 uM
[19] = target: cAMP-dependent protein kinase catalytic subunit alpha (Homo sapiens) (UniProt P17612); assay: Inhibition of PRKACA at 10 uM
[20] = target: Serine/threonine-protein kinase PAK 4 (Homo sapiens) (UniProt O96013); assay: Inhibition of PAK4 at 10 uM
[21] = target: PI3-kinase p110-alpha/p85-alpha (Homo sapiens) (UniProt P27986+P42336); assay: Inhibition of PIK3CA/PIK3R1 at 10 uM; assay type: protein-complex assay
[22] = target: T1, Mitogen-activated protein kinase 1; assay: Inhibition of MAPK1 at 10 uM
[23] = target: Receptor tyrosine-protein kinase erbB-4 (Homo sapiens) (UniProt Q15303); assay: Inhibition of ERBB4 at 10 uM
[24] = target: Aurora kinase A (Homo sapiens) (UniProt O14965); assay: Inhibition of AURKA at 10 uM
[25] = target: Serine/threonine-protein kinase 16 (Homo sapiens) (UniProt O75716); assay: Inhibition of STK16 at 10 uM
[26] = target: Tyrosine-protein kinase SYK (Homo sapiens) (UniProt P43405); assay: Inhibition of SYK at 10 uM
[27] = target: Dual specificity protein kinase TTK (Homo sapiens) (UniProt P33981); assay: Inhibition of TTK at 10 uM
[28] = target: Platelet-derived growth factor receptor alpha (Homo sapiens) (UniProt P16234); assay: Inhibition of PDGFRA at 10 uM
[29] = target: Tyrosine-protein kinase ABL1 (Homo sapiens) (UniProt P00519); assay: Inhibition of ABL1 at 10 uM
[30] = target: Cyclin-dependent kinase 5/CDK5 activator 1 (Homo sapiens) (UniProt Q00535+Q15078); assay: Inhibition of CDK5/p25 at 10 uM; assay type: protein-complex assay
[31] = target: Dual specificity protein kinase CLK1 (Homo sapiens) (UniProt P49759); assay: Inhibition of CLK1 at 10 uM
[32] = target: Protein kinase C beta type (Homo sapiens) (UniProt P05771); assay: Inhibition of PRKCB1 at 10 uM
[33] = target: Serine/threonine-protein kinase PLK2 (Homo sapiens) (UniProt Q9NYY3); assay: Inhibition of PLK2 at 10 uM
[34] = target: Cyclin-dependent kinase 2/cyclin A (Homo sapiens) (UniProt P24941+P20248+P78396); assay: Inhibition of CDK2/cyclin A at 10 uM; assay type: protein-complex assay
[35] = target: Serine/threonine-protein kinase MARK2 (Homo sapiens) (UniProt Q7KZI7); assay: Inhibition of MARK2 at 10 uM
[36] = target: Calcium/calmodulin-dependent protein kinase type II subunit alpha (Homo sapiens) (UniProt Q9UQM7); assay: Inhibition of CAMK2A at 10 uM
[37] = target: T2, Mitogen-activated protein kinase 10; conditions: 10 uM
[38] = target: Dual specificity tyrosine-phosphorylation-regulated kinase 1B (Homo sapiens) (UniProt Q9Y463); assay: Inhibition of DYRK1B at 10 uM
[39] = target: Serine/threonine-protein kinase 3 (Homo sapiens) (UniProt Q13188); assay: Inhibition of STK3 at 10 uM
[40] = target: Serine/threonine-protein kinase Chk1 (Homo sapiens) (UniProt O14757); assay: Inhibition of CHEK1 at 10 uM
[41] = target: Macrophage colony-stimulating factor 1 receptor (Homo sapiens) (UniProt P07333); assay: Inhibition of CSF1R at 10 uM
[42] = target: Serine/threonine-protein kinase PLK3 (Homo sapiens) (UniProt Q9H4B4); assay: Inhibition of PLK3 at 10 uM
[43] = target: RAC-alpha serine/threonine-protein kinase (Homo sapiens) (UniProt P31749); assay: Inhibition of AKT1 at 10 uM
[44] = target: Protein-tyrosine kinase 2-beta (Homo sapiens) (UniProt Q14289); assay: Inhibition of PTK2B at 10 uM
Chain of Protein-tyrosine kinase 2-beta (Homo sapiens) (Q14289 whole entry, looked up): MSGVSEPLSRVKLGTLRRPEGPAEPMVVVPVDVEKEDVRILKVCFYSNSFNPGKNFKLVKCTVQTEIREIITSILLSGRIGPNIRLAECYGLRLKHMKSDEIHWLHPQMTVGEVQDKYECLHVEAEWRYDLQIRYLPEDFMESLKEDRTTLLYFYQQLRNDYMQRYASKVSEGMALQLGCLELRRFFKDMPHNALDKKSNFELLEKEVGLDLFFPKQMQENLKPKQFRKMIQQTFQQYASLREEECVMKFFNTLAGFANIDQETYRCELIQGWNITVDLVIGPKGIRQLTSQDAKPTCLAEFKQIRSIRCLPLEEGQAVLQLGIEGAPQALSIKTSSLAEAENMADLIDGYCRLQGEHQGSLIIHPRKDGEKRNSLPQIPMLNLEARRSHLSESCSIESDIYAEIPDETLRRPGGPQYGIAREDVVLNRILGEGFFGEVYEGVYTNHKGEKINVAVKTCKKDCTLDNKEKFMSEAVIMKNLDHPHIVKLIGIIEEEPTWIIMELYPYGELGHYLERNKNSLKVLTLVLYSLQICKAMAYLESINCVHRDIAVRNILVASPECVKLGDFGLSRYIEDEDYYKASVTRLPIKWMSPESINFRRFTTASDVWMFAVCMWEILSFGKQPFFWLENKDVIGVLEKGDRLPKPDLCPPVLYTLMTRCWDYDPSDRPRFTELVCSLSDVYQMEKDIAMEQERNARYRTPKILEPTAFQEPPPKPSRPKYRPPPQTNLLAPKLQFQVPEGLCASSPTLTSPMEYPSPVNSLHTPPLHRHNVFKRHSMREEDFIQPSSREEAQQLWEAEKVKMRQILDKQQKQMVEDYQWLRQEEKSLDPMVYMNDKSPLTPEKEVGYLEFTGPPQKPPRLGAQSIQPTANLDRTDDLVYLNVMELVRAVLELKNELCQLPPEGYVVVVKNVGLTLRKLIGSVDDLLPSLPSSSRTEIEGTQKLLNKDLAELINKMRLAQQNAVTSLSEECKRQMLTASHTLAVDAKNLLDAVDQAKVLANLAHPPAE

[45] = target: Tyrosine-protein kinase JAK1 (Homo sapiens) (UniProt P23458); assay: Inhibition of JAK1 at 10 uM
[46] = test system: RAF proto-oncogene serine/threonine-protein kinase (Homo sapiens), P04049 [Y340D,Y341D]; assay: Inhibition of RAF1 Y340D/Y341D mutant at 10 uM
[47] = target: Rho-associated protein kinase 2 (Homo sapiens) (UniProt O75116); assay: Inhibition of ROCK2 at 10 uM

Chain of Mitogen-activated protein kinase 9 (P45984 whole entry): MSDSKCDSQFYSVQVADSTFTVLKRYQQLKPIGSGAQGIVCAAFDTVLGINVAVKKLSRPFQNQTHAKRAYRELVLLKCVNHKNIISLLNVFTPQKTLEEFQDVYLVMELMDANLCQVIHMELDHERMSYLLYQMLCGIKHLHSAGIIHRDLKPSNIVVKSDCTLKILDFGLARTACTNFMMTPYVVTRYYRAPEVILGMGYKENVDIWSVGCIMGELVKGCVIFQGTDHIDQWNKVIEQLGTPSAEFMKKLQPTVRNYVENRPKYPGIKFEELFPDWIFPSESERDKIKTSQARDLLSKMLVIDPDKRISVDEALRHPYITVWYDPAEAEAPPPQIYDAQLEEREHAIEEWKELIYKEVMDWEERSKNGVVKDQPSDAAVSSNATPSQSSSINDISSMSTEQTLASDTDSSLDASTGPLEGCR

SMILES: O=C(Cc1cccc2cnccc12)Nc1scnc1-c1cnccn1
pIC50 [1]: 5.70
Ratio [2]: 0.73
pIC50 [4]: < 4.30
remaining at 0.5 h [6]: 3%
remaining at 0.5 h [7]: 2%
pIC50 [8]: 6.33
pIC50 [9]: < 4.30
pIC50 [10]: 6.39

SMILES: COC(=O)c1ncsc1NC(=O)Cc1cccc2cnccc12
pIC50 [1]: 5.28
Ratio [2]: 0.8
pIC50 [4]: < 4.30
remaining at 0.5 h [6]: 11%
remaining at 0.5 h [7]: 41%
pIC50 [8]: 5.80
pIC50 [9]: < 4.30
pIC50 [10]: 5.77

SMILES: O=C(Cc1cccc2cnccc12)Nc1scnc1-c1cscn1
Inihibition [11]: 16%
Inihibition [12]: 21%
Inihibition [13]: 37%
Inihibition [14]: 8%
Inihibition [15]: 4%
Inihibition [16]: 6%
Inihibition [17]: 3%
Inihibition [18]: 13%
Inihibition [19]: 14%
Inihibition [20]: -4%
pIC50 [1]: 6.33
Ratio [2]: 1.9
Inihibition [21]: 31%
Inihibition [22]: 16%
Inihibition [23]: 4%
Inihibition [24]: 27%
Inihibition [25]: 9%
Inihibition [26]: 6%
Inihibition [27]: 85%
Inihibition [28]: 7%
Inihibition [29]: 7%
Inihibition [30]: 9%
pIC50 [4]: < 4.30
Inihibition [31]: 7%
Inihibition [32]: 18%
Inihibition [33]: 24%
Inihibition [34]: 9%
Inihibition [35]: 8%
Inihibition [36]: 9%
Inihibition [37]: 69%
Inihibition [38]: 21%
Inihibition [39]: 5%
Inihibition [40]: 8%
Inihibition [41]: 33%
remaining at 0.5 h [6]: 50%
Inihibition [42]: 17%
remaining at 0.5 h [7]: 79%
Inihibition [43]: 2%
Inihibition [44]: 6%
Inihibition [45]: 4%
Inihibition [46]: 5%
pIC50 [8]: 7.11
Inihibition [47]: 3%
pIC50 [9]: < 4.30
pIC50 [10]: 7.32

SMILES: COc1ccc(CC(=O)Nc2ccsc2-c2cnccn2)cc1
pIC50 [1]: 5.24
Papp A→B at 2 h [3]: 22.2 ×10⁻⁶ cm/s
pIC50 [4]: < 4.30
remaining at 0.5 h [6]: 0%
remaining at 0.5 h [7]: 0%
pIC50 [8]: 5.82
pIC50 [9]: < 4.30
pIC50 [10]: 5.96

More lines, now with the values ahead:

pIC50 [1]: 6.03
Ratio [2]: 1.1
Papp A→B at 2 h [3]: 26.1 ×10⁻⁶ cm/s
pIC50 [4]: < 4.30
solubility [5]: 90 µM
remaining at 0.5 h [6]: 1%
remaining at 0.5 h [7]: 4%
pIC50 [8]: 6.80
pIC50 [9]: < 4.30
pIC50 [10]: 6.85
SMILES: O=C(Cc1cccc2cnccc12)Nc1ccsc1-c1cscn1

pIC50 [1]: 5.59
Ratio [2]: 5
pIC50 [4]: 4.62
remaining at 0.5 h [6]: 15%
remaining at 0.5 h [7]: 14%
pIC50 [8]: 6.09
pIC50 [9]: < 4.30
pIC50 [10]: 6.15
SMILES: O=C(Cc1cccc2cnccc12)Nc1scnc1-c1ncn[nH]1

pIC50 [1]: 6.15
Ratio [2]: 4.2
Papp A→B at 2 h [3]: 6 ×10⁻⁶ cm/s
pIC50 [4]: < 4.30
solubility [5]: > 100 µM
remaining at 0.5 h [6]: 23%
remaining at 0.5 h [7]: 67%
pIC50 [8]: 6.25
pIC50 [10]: 6.57
SMILES: O=C(Cc1cccc2ncccc12)Nc1ccsc1-c1nnc[nH]1
